From PubChem BioAssay
GRK2 inh – human GRK2 inhibition via aptamer displacement; P25098; bead flow cytometry, FAM-aptamer displacement from GRK2; inhibition of aptamer binding, % at 10 µM; 330,000 compounds, 0.59% hits; AID 488847;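 active = inhibition of aptamer binding above 40%, roughly 3 SD of noise, on plates passing a quality check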;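 also: median bead fluorescence of bound FAM aptamer so fluorescent compounds give negative values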
SUMO1-SIM PPI – alters human SUMO1 binding to SIM partners; P63165; SUMO1 binding to a labelled peptide, TR-FRET, 1 h; inhibition, % at 20 µM; 360,000 compounds, 0.33% hits; AID 602429; in the data active = inhibition above about 37%
Target sequence (P63165 whole entry, looked up): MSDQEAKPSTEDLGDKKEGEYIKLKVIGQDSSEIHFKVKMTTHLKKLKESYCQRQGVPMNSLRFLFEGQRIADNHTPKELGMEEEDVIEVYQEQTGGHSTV
Scp1 inh – Scp-1 (human) phosphatase inhibition | Recombinant Scp1, phosphopeptide, malachite green phosphate absorbance | AID 493091 | inhibition, % at 20 µM | 340,000 compounds, 0.88% hits;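 active = inhibition above about 50% at 20 µM, limit read from the data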;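 also: plate controls were DMSO wells with enzyme for no effect and wells lacking enzyme for full effect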
Target sequence (Q9GZU7 76-261 limits assumed): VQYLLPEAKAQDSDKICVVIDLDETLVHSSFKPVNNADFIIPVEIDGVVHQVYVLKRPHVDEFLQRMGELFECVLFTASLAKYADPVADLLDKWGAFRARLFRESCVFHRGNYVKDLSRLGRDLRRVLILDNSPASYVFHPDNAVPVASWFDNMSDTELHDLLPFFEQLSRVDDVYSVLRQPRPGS
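Material: truncated SCP-1 phosphatase (76-261aa) / Buffer or medium: 50 mM Tris acetate pH 5.5, 0.005% Tween-20, 10 mM MgCl2 / Compound dosing: one concentration, 20 µM, with 1.0% DMSO / Incubation: 45 min room-temperature reaction, 5 min colour, 30 min stabiliser / Detection: colorimetric free-phosphate detection, absorbance 630 nm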
STEP block – STEP (human) phosphatase inhibition. recombinant STEP, OMFP fluorogenic substrate, fluorescence. AID 588621. 360,000 compounds, 0.25% hits. inhibition, % at 20 µM;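 active = inhibition at 20 µM, scaled per plate between control wells, above about 37%, limit read from the data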;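 also: 0% = DMSO with enzyme and substrate and 100% = substrate only without enzyme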
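System: isolated STEP enzyme; schedule: 20 min enzyme reaction at room temperature, protected from light; medium: Bis-Tris buffer pH 6.0, 2.5 mM DTT, 0.005% Tween 20; signal: fluorescence, 480/540 nm; dosing: single compound dose of 20 µM, 1% DMSO final; also added: OMFP substrate, 25 µM final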
DNMT1 block – blocks human DNA methyltransferase DNMT1 | DNMT1 molecular beacon, Hinp1I cleavage, fluorescence | P26358 | AID 588458 | inhibition (reported as % activation of signal), % at 10 µM | 360,000 compounds, 0.83% hits; in the data active = inhibition above about 50%
LMPTP block – blocks human LMPTP phosphatase; inhibition, % at 20 µM; recombinant LMPTP-A, OMFP fluorogenic substrate, fluorescence intensity; 360,000 compounds, 0.22% hits; P24666;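 active = compounds that cut the enzyme signal by at least half of the control window in the single-dose screen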;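 also: plate controls were DMSO wells with enzyme plus substrate for no effect and substrate without enzyme for full effect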
Target sequence (P24666 whole entry, looked up): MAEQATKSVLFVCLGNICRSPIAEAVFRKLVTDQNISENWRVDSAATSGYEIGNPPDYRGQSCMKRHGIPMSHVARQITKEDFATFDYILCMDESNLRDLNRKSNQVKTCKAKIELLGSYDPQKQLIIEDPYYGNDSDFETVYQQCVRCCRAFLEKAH
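Test system: LMPTP-A phosphatase enzyme. Amount: LMPTP-A at 0.625 nM final in the reaction. Reagent: OMFP substrate, 400 µM final. Times: 50 min at room temperature. Signal: endpoint fluorescence intensity from OMFP dephosphorylation. Read-out basis: % inhibition. Benchmarks: no-enzyme and uninhibited controls.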
DNMT1 interf DR – beacon fluorescence artifact, dose response counter-screen. 200 tested, under 10 active. IC50, µM. molecular beacon fluorescence, spectral interference counter-screen. shares compounds with DNMT1 block; call rule not given here
DNMT1 inh conf – DNMT1 inhibition confirmation, single concentration; AID 602385; 2,300 compounds, 8% hits; DNMT1 molecular beacon HinP1I cleavage, fluorescence; inhibition, % at 10 µM; shares compounds with DNMT1 block;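 active = average inhibition of at least 30% in the single-concentration confirmation test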
DNMT1 interf – counter-screen for DNMT1 inhibitors: spectral interference; shares compounds with DNMT1 block; DNMT1 molecular beacon spectral interference counterscreen, fluorescence 485/520; activation (fluorescence interference), % at 10 µM; 2,300 compounds, 1% hits; AID 602387;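 active = activation of at least 30% at 10 µM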;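 also: DNMT1 catalytic domain with a HinP1I cleavage step and a FAM/dabcyl DNA beacon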
* hit, by the source's call; / = not tested or not shown. An excerpt weighted towards active compounds, which were near 2.2% of everything screened.

SMILES	GRK2 inh	SUMO1-SIM PPI	Scp1 inh	STEP block	DNMT1 block	LMPTP block	DNMT1 inh conf	DNMT1 interf	others
CNc1ccc2ncc(-c3cccc(C(=O)N(C)C)c3)n2n1	/	8	/	-2	3	0	/	/
COc1ccc(C2CCCCC2SCC(=O)O)cc1OC (stereo not drawn)	/	1	/	0	3	1	/	/
COc1cc(OC)cc(-c2c(-c3cccs3)c3cc(-c4ccc(OCc5ccccc5)cc4)ccc3n2C)c1	3	-7	-11	4	52*	0	0	-1
CCCCCCCCN1C(=O)[C@H](CC(=O)N2CCN(C(=O)OCC)CC2)C[C@@]2(C(=O)OC)CCCCC=C12	/	4	/	/	/	0	/	/
CCOc1cc2[nH]c(=O)n(CCCCC(=O)NC3CCCCCC3)c(=O)c2cc1OCC	0	0	0	-2	6	-3	/	/
COc1cccc(NC(=O)CSc2nnc(Cc3cccn3C)n2-c2ccc(F)cc2)c1	0	-9	0	-1	76*	0	3	5
CCc1ccc(NC(=O)c2noc3c2CCc2ccccc2-3)cc1	0	1	-13	3	-5	2	/	/
CN(C)c1ccc2cc(S(=O)(=O)O)cc(O)c2c1	/	28	67*	11	63*	13	5	-1
CC(C)[C@@H]1Cc2[nH]c(=O)[nH]c(=O)c2[C@H](C)O1	/	4	/	/	/	-2	/	/
COc1ccc(C2=Nc3ccccc3NC(=O)C2N(CCc2ccccc2)C(=O)c2cccs2)cc1 (stereo not drawn)	/	-6	/	-3	6	1	/	/
[N-]=[N+]=NC(c1ccccc1)C(NC(=O)c1cc(C(F)(F)F)cc(C(F)(F)F)c1)c1ccccc1 (stereo not drawn)	/	1	/	/	/	-28	/	/
CCc1nc2ccc(C(=O)Nc3cccc(NS(C)(=O)=O)c3)cn2c1N(CC)CCOC	/	-4	/	-1	8	-1	/	/
O=C(N/N=C/c1ccc([N+](=O)[O-])o1)c1cc(-c2ccc(-c3ccccc3)cc2)nc2ccccc12	1	2	33	-1	79*	2	0	2
C/C(=N/NC(=O)c1cc(-c2cccc([N+](=O)[O-])c2)n[nH]1)c1cccc(O)c1	0	-14	-2	0	89*	0	3	5
COC(=O)C[C@H]1CC[C@H](NC(=O)Nc2ccccc2OC)[C@@H](CO)O1	/	-2	/	/	/	-2	/	/
CCOC(=O)N1CCN(Cc2nc(CC3CC3)no2)CC1	3	3	-5	-1	82*	-1	3	3
COc1ccccc1CCC(=O)NNC(=O)Cn1nc(C)cc1C	/	0	/	8	2	1	/	/
COc1ccc2[nH]c(C)c(CCN3C(=O)C4C5C=CC(C5)C4C3=O)c2c1 (stereo not drawn)	0	0	-16	-2	82*	0	0	1
OC[C@@H]1CN(Cc2ccc(Cl)cc2)C[C@H](n2cnc3c(Nc4ccccc4)ncnc32)O1	/	-7	/	-2	-4	0	/	/
O=C(O)/C=C/C(=O)Nc1ccc(Oc2ccc(NC(=O)/C=C/C(=O)O)cc2)cc1	8	/	/	/	/	/	/	/
COc1ccc(OC)c2sc(NC(=O)c3ccc(Br)s3)nc12	0	13	-9	4	57*	21	2	-3
O=C(Nc1nnc(-c2ccccc2F)s1)Nc1ccccc1F	0	1	2	1	53*	-2	3	3
O=C1Cc2cccc(=O)c(O)c2C(=O)O1	/	10	/	22	81*	0	10	2
CCc1noc(C)c1C(=O)OCC(=O)Nc1cccc(C)c1	1	2	-6	-3	77*	-1	3	3
Cc1ccc2c(c1)Oc1ccc([N+](=O)[O-])cc1C(=O)N2	2	-11	-8	0	8	0	/	/
SMILES	GRK2 inh	SUMO1-SIM PPI	Scp1 inh	STEP block	DNMT1 block	LMPTP block	DNMT1 inh conf	DNMT1 interf	others
O=C(N/N=C/c1cc(Br)c(Br)o1)C(O)c1ccccc1 (stereo not drawn)	6	-1	35	4	77*	5	3	2
CNC(=O)OC1CC2CC1[C@H]1CCCCN1C2=O (stereo partly drawn)	/	-1	/	/	/	-1	/	/
O=C(O)C1CCN(c2ncccn2)CC1	0	-1	4	-3	81*	0	2	2
CC(C)(C)C(=O)c1c(N)[nH]c(C(=O)c2ccccc2)c1-c1cc2ccccc2nc1Cl	/	-2	/	/	/	-2	/	/
COc1ccc(C2CC(c3cccc([N+](=O)[O-])c3)=NN2/C(C)=C/C(C)=O)cc1 (stereo not drawn)	/	-16	/	-1	57*	2	1	0
COC(=O)C1=COC(OC2OC(CO)C(O)C(O)C2O)C2C(C)CC(=O)C12 (stereo not drawn)	/	2	/	18	74*	8	2	2
O=C(Nc1ccccc1F)c1ccc(Br)o1	4	4	1	-2	69*	0	1	-2
CCOC(=O)[C@]12CCC=C1N(Cc1ccc3c(c1)OCO3)C(=O)[C@H](CC(=O)N1CCSCC1)C2	/	0	/	/	/	-2	/	/
CC(C)OC(=O)N(C)C[C@@H]1OCc2ccccc2-c2c(n(C)c3ccccc23)C(=O)N([C@@H](C)CO)C[C@H]1C	/	-3	/	1	4	-1	/	/
CN(c1ccc(F)cc1)S(=O)(=O)c1ccc(Cl)c(C(=O)NCC2(N3CCOCC3)CCCCC2)c1	/	3	-5	-2	2	1	/	/
Clc1cccc(Cc2c(C3CCCCC3)nc3c4ccccc4ccn23)c1	/	-4	/	/	/	5	/	/
NC(=O)C1CCN(C(=O)C2CCN(S(=O)(=O)c3ccccc3)CC2)CC1	0	1	-7	0	81*	-3	5	1
COc1ccc(OC)c(S(=O)(=O)Nc2cc(OC)c(Cl)cc2OC)c1	6	3	-5	2	69*	0	4	6
CC1(C)CC(=O)C(C(c2ccc3c(c2)OCO3)C2C(=O)CC(C)(C)CC2=O)C(=O)C1	/	0	/	2	1	0	/	/
Cc1nc(SCC(=O)NCc2ccco2)c2c3c(sc2n1)CCCC3	0	1	9	5	0	2	/	/
CC(C)Sc1nc2sc3c(c2c2nnc(SCC(=O)NCc4ccco4)n12)CCCC3	3	18	35	3	65*	8	3	1
CN(C)c1ccc(-c2ccnc3c2CC(C)(C(=O)NCC2CCOCC2)O3)cc1 (stereo not drawn)	/	-3	/	-2	59*	-1	2	3
